Among the data in ChEMBL document CHEMBL1139336, “Discovery of alpha-amidosulfones as potent and selective agonists of CB2: synthesis, SAR, and pharmacokinetic properties” (Bioorg Med Chem Lett, 2009) are EC50 and Emax values, retold here.

Assay [1] has as its target T1, Cannabinoid receptor 1 (Homo sapiens, UniProt P21554). The assay is described as follows: Agonist activity at human CB1 receptor expressed in SF9 cells assessed as inhibition of CP-55940-stimulated GTP binding. Summed up:
(§1)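 Sf9 membranes co-expressing hCB1 or hCB2 with Gαi3 (Bmax 1.7 pmol/ml). Europium-GTP (10 nM) binding in 50 mM Hepes, 0.1% BSA, 10 mM MgCl2, 150 mM NaCl, GDP, 0.0005% saponin, 1% DMSO. Compound tested from 0.01 nM upward. Incubated 45 min at room temperature, then filtered and washed; fluorescence read at 615 nm. 3 micromolar CP55940 defines 100% efficacy.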

Assay [2] has as its target T1, Cannabinoid receptor 1. Put plainly: Agonist activity at human CB1 receptor expressed in SF9 cells assessed as inhibition of CP-55940-stimulated GTP binding relative to control. Summed up: (§2)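 Sf9 insect-cell membranes co-expressing hCB1 or hCB2 with Gαi3 (Bmax 1.7 pmol/ml). Compound added in 50 mM Hepes/0.1% BSA to buffer with 10 mM MgCl2, 150 mM NaCl, GDP, 10 nM GTP-Europium and 0.0005% saponin. Final DMSO was 1%. Incubated 45 min at room temperature, then filtered, washed and read by fluorescence at 615 nm. 3 µM CP55940 set 100% efficacy. Logistic fit, n = 2–20.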

The target in assay [3] is T2, Cannabinoid receptor 2 (Homo sapiens, UniProt P34972). Put plainly: Agonist activity at human CB2 receptor expressed in SF9 cells assessed as inhibition of CP-55940-stimulated GTP binding. Summed up:
as §1

The target in assay [4] is T2, Cannabinoid receptor 2. Put plainly: Agonist activity at human CB2 receptor expressed in SF9 cells assessed as inhibition of CP-55940-stimulated GTP binding relative to control. Summed up:
as §2

The target in assay [5] is T1, Cannabinoid receptor 1. Put plainly: Agonist activity at human CB1 receptor. The format is functional.
The target in assay [6] is T1, Cannabinoid receptor 1. The assay is described as follows: Agonist activity at human CB1 receptor relative to control. Format: functional.
Assay [7] deals with T1, Cannabinoid receptor 1. Put plainly: Agonist activity at human CB1 expressed in CHO cells receptor assessed as suppression of forskolin-stimulated cAMP accumulation relative to control. The format is functional, cell-based. Summed up: (§3)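 CHO cells expressing human CB1 or CB2. Read-out was suppression of forskolin-induced cAMP production in whole cells. Emax was taken as the maximum of the dose–response curve. Values are means of n = 2–20 independent measurements, derived by logistic fit.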

Assay [8] concerns the target T2, Cannabinoid receptor 2. The assay is described as follows: Agonist activity at human CB2 receptor expressed in CHO cells assessed as suppression of forskolin-stimulated cAMP accumulation relative to control. Format: functional, cell-based. Summed up: as §3
(In general: Cyclic AMP is a second messenger, typically raised through Gs and lowered through Gi signalling.)

Assay [9] has as its target T2, Cannabinoid receptor 2. The assay is described as follows: Agonist activity at human CB2 receptor expressed in CHO cells assessed as suppression of forskolin-stimulated cAMP accumulation. The format is functional, cell-based. Summed up:
(§4)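 Forskolin-induced cAMP measured in CHO cells expressing human CB1 or CB2. EC50 from a logistic fit of the concentration–response curve. Emax taken as the maximum of the dose–response. Means of n = 2–20 independent measurements.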

Assay [10] has as its target T1, Cannabinoid receptor 1. Put plainly: Agonist activity at human CB1 receptor expressed in CHO cells assessed as suppression of forskolin-stimulated cAMP accumulation. Format: functional, cell-based. Summed up: as §4
Assay [11] concerns the target T2, Cannabinoid receptor 2. Put plainly: Agonist activity at human CB2 receptor relative to control. Format: functional.
Assay [12] addresses T2, Cannabinoid receptor 2. Put plainly: Agonist activity at human CB2 receptor. The format is functional.

T1 sequence (P21554 whole entry): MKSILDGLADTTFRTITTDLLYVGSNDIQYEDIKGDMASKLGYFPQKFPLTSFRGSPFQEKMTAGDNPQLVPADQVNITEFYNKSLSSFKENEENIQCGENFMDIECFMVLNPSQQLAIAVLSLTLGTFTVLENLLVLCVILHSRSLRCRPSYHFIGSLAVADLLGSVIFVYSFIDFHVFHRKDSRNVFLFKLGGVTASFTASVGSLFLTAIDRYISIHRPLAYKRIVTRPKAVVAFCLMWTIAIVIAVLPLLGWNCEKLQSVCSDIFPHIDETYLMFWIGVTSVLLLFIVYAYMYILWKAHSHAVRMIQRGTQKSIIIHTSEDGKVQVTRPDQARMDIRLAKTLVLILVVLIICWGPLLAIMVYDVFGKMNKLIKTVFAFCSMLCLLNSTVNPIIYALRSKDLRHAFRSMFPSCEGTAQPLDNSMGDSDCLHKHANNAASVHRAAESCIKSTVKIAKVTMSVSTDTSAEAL
T2 sequence (P34972 whole entry): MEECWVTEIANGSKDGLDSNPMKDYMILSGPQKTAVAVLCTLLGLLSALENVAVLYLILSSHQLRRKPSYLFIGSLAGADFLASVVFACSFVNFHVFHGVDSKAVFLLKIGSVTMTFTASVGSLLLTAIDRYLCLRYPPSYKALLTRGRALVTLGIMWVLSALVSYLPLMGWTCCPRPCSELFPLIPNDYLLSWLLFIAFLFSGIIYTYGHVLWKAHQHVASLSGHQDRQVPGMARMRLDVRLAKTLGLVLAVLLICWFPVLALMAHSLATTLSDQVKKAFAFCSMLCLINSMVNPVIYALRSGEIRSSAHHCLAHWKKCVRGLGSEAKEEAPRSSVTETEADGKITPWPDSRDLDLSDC

`Cc1cnc(NC(=O)C(C)(C)S(=O)(=O)c2ccc(Cl)cc2)s1`: the concentration giving a half-maximal response (EC50) in assay [1] and in assay [3] was greater than 10 µM in each case. Moreover, the Emax (usually the size of the effect at its maximum, as opposed to the concentration needed) in assay [2] worked out at 7%; in assay [4] it was 4%.
As for `CC1(c2nnc(NC(=O)C(C)(C)S(=O)(=O)c3ccc(Cl)cc3)s2)CCOC1` (stereo not drawn), the EC50 (as a rule, the midpoint of the concentration-response curve) was greater than 10 µM in [1] and 0.216 µM in [3]. For the same molecule, the figures for the Emax in [2] and in [4] were 10% and 99%, respectively.
Turning to `CCn1c2ccccc2c2cc(NC(=O)CCc3nc(-c4ccccc4F)no3)ccc21`, the EC50 in assay [5] was greater than 2 µM. Also, the Emax in assay [6] came out at 2%.
With `CC(C)(C(=O)Nc1cccc(C(F)(F)F)c1)S(=O)(=O)c1ccc(Cl)cc1`, the Emax in [7] worked out at 21%; in assay [8] it was 93%; in [2] it was 15%; in assay [4], 89%. Besides, the EC50 in assay [1] is greater than 10 µM; in assay [3] it was 0.17 µM; in assay [9], 0.035 µM; in assay [10], greater than 1 µM.
Turning to `CC(C)(C(=O)NCc1ccccc1)S(=O)(=O)c1ccc(Cl)cc1`, the EC50 in assay [1] and in assay [3] was greater than 10 µM each time. The figures for the Emax in assay [2] and in assay [4] were 7% and 0%, respectively.
Turning to `CC(C)(C(=O)NCc1ccc(F)c(Cl)c1)S(=O)(=O)c1ccc(Cl)cc1`, the EC50 was greater than 10 µM in assay [1] and 1.3 µM in assay [3]. The Emax in assay [2] is 2%; in [4], 76%.
For `CCn1c2ccccc2c2cc(NC(=O)C3(S(=O)(=O)c4ccccc4)CC3)ccc21`, the EC50 in [5] came to 0.39 µM; in assay [12], 0.008 µM. The Emax was 95% in [11] and 40% in assay [6].
On to `CC(C)(C(=O)Nc1cnc2ccccc2c1)S(=O)(=O)c1ccc(Cl)cc1`, for which the Emax stood at 47% in assay [7], 93% in [8], 47% in assay [2] and 90% in [4]. Besides, the EC50 in [1] is 1.68 µM; in assay [3], 0.057 µM; in assay [9] it was 0.013 µM; in assay [10] it was greater than 1 µM.
With `Cc1ccccc1-c1nnc(NC(=O)C(C)(C)S(=O)(=O)c2ccc(Cl)cc2)s1`, the results for the EC50 in assay [1] and in assay [3] were 1.65 µM and 0.189 µM, respectively. In addition, the Emax in [2] was found to be 48%; in [4], 81%.
For the molecule `CC(C)(C(=O)Nc1cnc2ccccc2c1)S(=O)(=O)c1ccc(F)cc1`, the Emax in [7] worked out at 19%; in assay [8] it was 97%; in assay [2] it was 22%; in assay [4], 102%. Moreover, the EC50 was 2.78 µM in [1], 0.109 µM in assay [3], 0.033 µM in assay [9] and greater than 2 µM in assay [10].
For `COc1ccc(S(=O)(=O)C(C)(C)C(=O)Nc2cnc3ccccc3c2)c(Cl)c1`, the EC50 was greater than 10 µM in [1] and 0.148 µM in assay [3]. Further, the figures for the Emax in assay [2] and in assay [4] were 12% and 91%, respectively.
The matching figures for `CC(C)(C(=O)Nc1ccc(Cl)cc1C#N)S(=O)(=O)c1ccc(Cl)cc1`: greater than 10 µM, greater than 10 µM, 0% and 14%.
The matching figures for `CC(C)(C(=O)Nc1cnc2ccccc2c1)S(=O)(=O)c1ccc(F)cc1Cl`: greater than 10 µM, 0.104 µM, 7% and 108%.
In the case of `CC(C)(C(=O)Nc1ccc(Cl)c(Br)c1)S(=O)(=O)c1ccc(Cl)cc1`, the EC50 in assay [1] was greater than 10 µM; in assay [3], 0.086 µM. Also, the Emax came to 7% in assay [2] and 77% in assay [4].
In the case of `CC(C)(C)c1cc(NC(=O)C(C)(C)S(=O)(=O)c2ccc(Cl)cc2)no1`, the Emax worked out at 23% in [7], 85% in [8], 57% in assay [2] and 99% in assay [4]. In addition, the EC50 was 1.92 µM in [1], 0.029 µM in assay [3], 0.011 µM in assay [9] and greater than 2 µM in [10].
`CC(C)(C(=O)Nc1cnc2ccccc2c1)S(=O)(=O)c1ccc(C(F)(F)F)cc1Cl`: the Emax in [7] was found to be 41%; in [8], 94%; in assay [2], 71%; in assay [4], 94%. For the same molecule, the EC50 in [1] was 1.57 µM; in assay [3] it was 0.019 µM; in assay [9], 0.073 µM; in [10] it was greater than 2 µM.
In the case of `CC(C)(C(=O)Nc1ccc(C(F)(F)F)cc1)S(=O)(=O)c1ccc(Cl)cc1`, the Emax was 19% in [7], 93% in assay [8], 14% in assay [2] and 77% in [4]. In addition, the EC50 was greater than 10 µM in [1], 0.115 µM in [3], 0.057 µM in assay [9] and greater than 1 µM in assay [10].
Turning to `Cc1cc(NC(=O)C(C)(C)S(=O)(=O)c2ccc(Cl)cc2)no1`, the EC50 in [1] was greater than 10 µM; in assay [3], 3.86 µM. For the same molecule, the Emax in assay [2] is 1%; in assay [4], 19%.
Consider `Cc1ccc(-c2cncc(NC(=O)C(C)(C)S(=O)(=O)c3ccc(Cl)cc3)c2)s1`, for which the Emax in [7] was found to be 106%; in [8], 99%; in [2], 80%; in [4] it was 102%. Besides, the EC50 in [1] was found to be 0.322 µM; in assay [3], 0.009 µM; in assay [9], 0.005 µM; in assay [10] it was 0.331 µM.
Take `O=C(Nc1cnc2ccccc2c1)C1(S(=O)(=O)c2ccccc2)CC1`: the EC50 was greater than 10 µM in [5] and 0.004 µM in assay [12]. The Emax in [11] is 31%; in assay [6] it was 6%.
For the molecule `CC(C)(C(=O)Nc1ccc(Cl)c(-c2ccco2)c1)S(=O)(=O)c1ccc(Cl)cc1`, the Emax was 98% in assay [7], 101% in [8], 82% in assay [2] and 101% in [4]. For the same molecule, the EC50 came out at 0.096 µM in [1], 0.004 µM in [3], 0.005 µM in [9] and 0.23 µM in assay [10].
Consider `CC(C)(C(=O)Nc1ccc(Cl)cc1OC(F)(F)F)S(=O)(=O)c1ccc(Cl)cc1`, for which the EC50 in [1] is greater than 10 µM; in assay [3], 1.62 µM. For the same molecule, the figures for the Emax in assay [2] and in [4] were 2% and 44%, respectively.
